The values that follow come from ChEMBL document CHEMBL1141716, “Discovery and optimization of substituted piperidines as potent, selective, CNS-penetrant alpha4beta2 nicotinic acetylcholine receptor potentiators” (Bioorg Med Chem Lett, 2008).

Molecules are shown by their SMILES. Activity calls are given as the source filed them. The rule behind the calls is not given here.

In data set [1] the target is T1, Neuronal acetylcholine receptor; alpha4/beta2 (Homo sapiens, UniProt P17787+P43681). The data set can be described thus: Activation of human alpha4beta2 nAChR assessed as potentiation of submaximal response to […] relative to maximal nicotine response. Format: protein-complex assay. The method, boiled down:
(§1)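 Fluorescence-based functional assay; compounds first screened at 10 µM for increase of the fluorescent response to an EC₁₂ concentration of nicotine, actives then run dose–response; EC₅₀ and peak response recorded, efficacy expressed as % of maximal nicotine response; average of n ≥ 2.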

The target in data set [2] is T1, Neuronal acetylcholine receptor; alpha4/beta2. The experiment in a line: Activation of human alpha4beta2 nAChR assessed as potentiation of submaximal response to nicotine induced current. The method, boiled down:
as §1

The next data set has as its system MDR1. The experiment in a line: Permeability efflux ratio in MDR1 expressing pig LLC-PK1 cells. Format: ADME, cell-based, Sus scrofa.
Data set [3] in a line: Drug level in Sprague-Dawley rat brain at 5 mg/kg, ip after 1 hr. Details: dose 5 mg/kg, route intraperitoneal. Type of data set: ADME, organism-based. The settings on record: read-out: Drug uptake. The method, boiled down:
(§2)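 Rats dosed ip at 5 mg/kg in DMSO; sacrificed at 1 h; plasma, brain and CSF collected and drug concentrations measured.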

The nature of data set [4]: Plasma concentration in Sprague-Dawley rat at 5 mg/kg, ip after 1 hr. Type of data set: ADME, organism-based. The arrangement: dose 5 mg/kg, route intraperitoneal. An outline of the steps: as §2
Data set [5] is described as follows: Drug level in Sprague-Dawley rat CSF at 5 mg/kg, ip after 1 hr. The settings on record: read-out: Drug uptake. Format: ADME, organism-based, Cerebrospinal fluid. Details: dose 5 mg/kg, route intraperitoneal. The method, boiled down: as §2
For data set [6], the target named is Neuronal acetylcholine receptor; alpha3/beta4 (Homo sapiens, UniProt P30926+P32297). The data set can be described thus: Activation of human alpha3beta4 nAChR assessed as potentiation of submaximal response to nicotine induced current. Type of data set: protein-complex assay. The method, boiled down:
as §1

Data set [7] has as its target Neuronal acetylcholine receptor; alpha3/beta2 (Homo sapiens, UniProt P17787+P32297). The data set can be described thus: Activation of human alpha3beta2 nAChR assessed as potentiation of submaximal response to nicotine induced current. The method, boiled down: as §1
Data set [8] concerns the target T1, Neuronal acetylcholine receptor; alpha4/beta2. The experiment in a line: Displacement of [3H]cytisine from human alpha4beta2 nAChR at =>30 uM. Format: protein-complex assay. (In general: Displacement assays read how much labelled ligand stays bound in the presence of the test substance.)
In data set [9] the target is Neuronal acetylcholine receptor; alpha4/beta2 (Rattus norvegicus) (UniProt P09483+P12390). The experiment in a line: Activation of rat alpha4beta2 nAChR expressed in HEK293 cells assessed as potentiation of acetylcholine-induced current by whole cell patch clamp. Type of data set: cell-based. The method, boiled down:
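Whole-cell patch-clamp with fast-flow perfusion under physiological ionic conditions; acetylcholine as agonist, holding potential −80 mV; compound also applied alone to check for evoked inward currents.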

Data set [10] deals with Neuronal acetylcholine receptor subunit alpha-7 (Homo sapiens, UniProt P36544). The data set can be described thus: Activation of human alpha7 nAChR assessed as potentiation of submaximal response to nicotine induced current.
Data set [11] concerns the target Neuronal acetylcholine receptor; alpha4/beta2 (Rattus norvegicus, UniProt P09483+P12390). The experiment in a line: Activation of rat alpha4beta2 nAChR by fluorescence assay. Type of data set: protein-complex assay.

T1 sequence (P17787 whole entry): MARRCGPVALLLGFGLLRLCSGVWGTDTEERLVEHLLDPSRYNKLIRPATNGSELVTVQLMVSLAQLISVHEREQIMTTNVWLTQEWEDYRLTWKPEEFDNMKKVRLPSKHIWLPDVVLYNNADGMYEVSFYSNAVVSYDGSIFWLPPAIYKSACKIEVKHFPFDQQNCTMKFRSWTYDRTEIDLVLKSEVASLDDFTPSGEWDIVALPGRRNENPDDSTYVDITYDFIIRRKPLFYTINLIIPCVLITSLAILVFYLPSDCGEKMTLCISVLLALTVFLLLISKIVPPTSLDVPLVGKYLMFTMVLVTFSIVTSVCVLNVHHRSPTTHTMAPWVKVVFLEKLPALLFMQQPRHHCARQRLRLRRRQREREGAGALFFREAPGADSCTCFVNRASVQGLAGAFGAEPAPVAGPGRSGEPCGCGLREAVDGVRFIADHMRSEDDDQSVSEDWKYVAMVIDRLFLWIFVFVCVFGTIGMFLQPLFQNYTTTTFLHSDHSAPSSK
T1 sequence (P43681 whole entry): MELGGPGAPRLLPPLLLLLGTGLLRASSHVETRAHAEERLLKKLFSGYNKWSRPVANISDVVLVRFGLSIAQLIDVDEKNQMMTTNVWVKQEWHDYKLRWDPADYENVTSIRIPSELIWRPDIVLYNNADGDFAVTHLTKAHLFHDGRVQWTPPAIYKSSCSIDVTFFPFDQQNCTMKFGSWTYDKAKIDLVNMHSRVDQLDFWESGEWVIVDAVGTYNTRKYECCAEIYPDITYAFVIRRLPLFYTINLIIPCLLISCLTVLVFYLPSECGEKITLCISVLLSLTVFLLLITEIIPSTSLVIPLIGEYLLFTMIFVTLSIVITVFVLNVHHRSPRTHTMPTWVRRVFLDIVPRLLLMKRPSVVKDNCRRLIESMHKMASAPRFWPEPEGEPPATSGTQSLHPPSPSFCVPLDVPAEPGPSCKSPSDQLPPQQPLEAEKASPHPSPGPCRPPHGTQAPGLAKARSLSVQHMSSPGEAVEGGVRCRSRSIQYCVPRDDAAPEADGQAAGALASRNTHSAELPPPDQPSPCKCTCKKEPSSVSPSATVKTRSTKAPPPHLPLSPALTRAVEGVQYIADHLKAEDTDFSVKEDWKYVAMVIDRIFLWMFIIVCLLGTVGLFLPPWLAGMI
Neuronal acetylcholine receptor; alpha3/beta2, sequence (P17787 whole entry): as the sequence (P17787 whole entry) above
Neuronal acetylcholine receptor; alpha3/beta2, sequence (P32297 whole entry): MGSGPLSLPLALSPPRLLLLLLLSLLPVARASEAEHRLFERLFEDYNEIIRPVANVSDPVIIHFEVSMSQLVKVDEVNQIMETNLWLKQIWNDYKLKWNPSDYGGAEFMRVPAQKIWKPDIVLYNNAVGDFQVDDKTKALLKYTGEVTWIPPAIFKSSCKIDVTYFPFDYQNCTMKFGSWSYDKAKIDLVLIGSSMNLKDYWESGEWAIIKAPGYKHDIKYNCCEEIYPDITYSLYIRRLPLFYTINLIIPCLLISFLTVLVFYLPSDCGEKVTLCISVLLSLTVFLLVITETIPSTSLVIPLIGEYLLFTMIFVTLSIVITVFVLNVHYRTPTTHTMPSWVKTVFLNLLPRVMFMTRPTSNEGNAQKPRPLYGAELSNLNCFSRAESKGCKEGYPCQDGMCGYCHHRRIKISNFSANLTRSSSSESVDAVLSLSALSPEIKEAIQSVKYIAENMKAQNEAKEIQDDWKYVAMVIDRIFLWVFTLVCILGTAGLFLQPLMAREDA
Neuronal acetylcholine receptor; alpha3/beta4, sequence (P30926 whole entry): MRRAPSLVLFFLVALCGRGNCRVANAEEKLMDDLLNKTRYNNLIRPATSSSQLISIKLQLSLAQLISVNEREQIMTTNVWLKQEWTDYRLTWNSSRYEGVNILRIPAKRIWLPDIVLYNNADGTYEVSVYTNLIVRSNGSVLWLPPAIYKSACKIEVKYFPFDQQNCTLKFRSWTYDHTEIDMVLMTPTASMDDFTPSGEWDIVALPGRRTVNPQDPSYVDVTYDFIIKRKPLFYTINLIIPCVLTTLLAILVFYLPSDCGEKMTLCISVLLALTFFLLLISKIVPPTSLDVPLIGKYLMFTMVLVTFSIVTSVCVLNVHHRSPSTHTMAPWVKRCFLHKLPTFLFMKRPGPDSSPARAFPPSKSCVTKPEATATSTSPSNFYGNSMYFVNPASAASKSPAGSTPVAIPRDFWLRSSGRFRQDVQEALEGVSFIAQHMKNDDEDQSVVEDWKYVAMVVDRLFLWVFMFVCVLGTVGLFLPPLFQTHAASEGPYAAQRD
Neuronal acetylcholine receptor; alpha3/beta4, sequence (P32297 whole entry): as the sequence (P32297 whole entry) above
Neuronal acetylcholine receptor subunit alpha-7, sequence (P36544 whole entry): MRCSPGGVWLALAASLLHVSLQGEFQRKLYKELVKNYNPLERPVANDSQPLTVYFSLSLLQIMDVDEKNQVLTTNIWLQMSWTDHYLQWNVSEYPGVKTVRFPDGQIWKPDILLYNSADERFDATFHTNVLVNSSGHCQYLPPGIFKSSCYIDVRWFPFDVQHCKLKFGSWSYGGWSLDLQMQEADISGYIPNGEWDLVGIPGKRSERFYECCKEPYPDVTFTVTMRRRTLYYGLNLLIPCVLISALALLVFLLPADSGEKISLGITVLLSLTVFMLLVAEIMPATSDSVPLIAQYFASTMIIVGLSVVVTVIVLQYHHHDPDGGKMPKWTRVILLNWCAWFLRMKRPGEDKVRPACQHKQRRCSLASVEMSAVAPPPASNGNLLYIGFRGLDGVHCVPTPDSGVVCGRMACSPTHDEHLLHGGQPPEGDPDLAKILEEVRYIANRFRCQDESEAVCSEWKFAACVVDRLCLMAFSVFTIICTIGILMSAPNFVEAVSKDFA
Neuronal acetylcholine receptor; alpha4/beta2 (Rattus norvegicus, UniProt P09483+P12390), sequence (P09483 whole entry): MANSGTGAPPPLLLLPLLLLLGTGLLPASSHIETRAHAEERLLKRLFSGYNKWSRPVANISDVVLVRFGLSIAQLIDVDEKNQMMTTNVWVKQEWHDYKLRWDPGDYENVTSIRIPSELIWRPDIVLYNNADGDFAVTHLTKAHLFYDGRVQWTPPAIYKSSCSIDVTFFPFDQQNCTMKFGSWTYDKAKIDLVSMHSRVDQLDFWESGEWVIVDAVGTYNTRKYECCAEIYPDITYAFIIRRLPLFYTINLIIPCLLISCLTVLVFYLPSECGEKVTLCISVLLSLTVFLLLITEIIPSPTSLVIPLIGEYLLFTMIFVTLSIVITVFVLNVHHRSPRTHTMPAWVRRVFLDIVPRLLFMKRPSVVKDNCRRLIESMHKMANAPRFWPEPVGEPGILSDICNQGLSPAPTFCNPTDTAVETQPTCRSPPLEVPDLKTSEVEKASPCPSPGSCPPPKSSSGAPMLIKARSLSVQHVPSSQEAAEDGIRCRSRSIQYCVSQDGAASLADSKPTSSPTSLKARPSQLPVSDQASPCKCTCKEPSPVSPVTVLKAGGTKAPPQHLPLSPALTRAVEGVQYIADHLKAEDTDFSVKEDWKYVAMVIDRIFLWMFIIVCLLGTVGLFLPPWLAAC
Neuronal acetylcholine receptor; alpha4/beta2 (Rattus norvegicus, UniProt P09483+P12390), sequence (P12390 whole entry): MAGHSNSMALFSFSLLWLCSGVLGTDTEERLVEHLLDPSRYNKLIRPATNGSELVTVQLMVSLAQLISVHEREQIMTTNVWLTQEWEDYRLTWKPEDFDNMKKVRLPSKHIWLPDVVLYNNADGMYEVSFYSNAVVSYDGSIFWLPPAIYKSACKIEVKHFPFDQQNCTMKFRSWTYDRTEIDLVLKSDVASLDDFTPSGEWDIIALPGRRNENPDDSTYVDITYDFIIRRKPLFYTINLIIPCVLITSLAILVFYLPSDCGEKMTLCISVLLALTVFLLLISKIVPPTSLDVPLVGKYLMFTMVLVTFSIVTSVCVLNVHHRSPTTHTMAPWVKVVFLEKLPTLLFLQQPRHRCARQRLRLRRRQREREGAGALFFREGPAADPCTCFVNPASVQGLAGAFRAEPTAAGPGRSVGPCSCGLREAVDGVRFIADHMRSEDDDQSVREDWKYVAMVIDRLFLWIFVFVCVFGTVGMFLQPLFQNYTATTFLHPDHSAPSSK

For orientation: EC50 means the concentration giving half of the maximal effect. Regarding `Fc1cccc(Cl)c1-c1cc(-c2cnn(C3CCNCC3)c2)on1`, the Efficacy in data set [1] came out at 60%. Besides, the EC50 in data set [2] is 0.048 µM.
On the same counts, the results for `Fc1ccc(Cl)c(-c2cc(-c3cnn(C4CCNCC4)c3)on2)c1` are 29% and 0.27 µM.
One may read the efflux ratio as a quotient of directional permeabilities that is used to spot active efflux. On to `Cn1c(-c2cc(-c3c(F)cccc3Cl)no2)cnc1C1(F)CCNCC1`, for which the Efficacy in [1] was found to be 68%. Further, the efflux ratio with MDR1 came out at 1. For the same compound, the EC50 in data set [2] worked out at 0.034 µM.
As for `Cc1c(-c2cc(-c3c(F)cccc3Cl)no2)cnn1C1CCNCC1`, the Efficacy in [1] came out at 66%. For the same compound, the EC50 in data set [2] was found to be 0.006 µM.
On the same counts, the results for `Cc1c(-c2cc(-c3ccccc3)no2)cnn1C1CCNCC1` are 31% and 1.2 µM.
Regarding `Clc1ccccc1-c1cc(-c2cnc(C3CCNCC3)s2)on1`, in [1], the Efficacy stood at 63%. For the same compound, the concentration at 1 h in [3] was found to be 8500 nM; in data set [4], 300 nM; in data set [5], 21 nM. Further, in [2], the EC50 was 0.033 µM.
On to `CCn1c(-c2cc(-c3c(F)cccc3Cl)no2)cnc1C1CCNCC1`, for which the Efficacy in [1] was determined as 87%. The efflux ratio in the data set on MDR1 is over 10. Further, the EC50 in data set [2] was 0.003 µM.
With `Cc1cc(-c2cnn(C3CCNCC3)c2)on1`, the Efficacy in [1] stood at 19%. For the same compound, the EC50 in [2] worked out at 1.3 µM.
On the same counts, the results for `Fc1ccc(-c2cc(-c3cnn(C4CCNCC4)c3)on2)c(Cl)c1` are 56% and 0.22 µM.
Turning to `Clc1ccccc1-c1cc(-c2cnn(C3CCNCC3)c2)on1`, the EC50 was over 100 µM in [6], 0.12 µM in [2] and over 100 µM in data set [7]. In addition, in data set [1], the Efficacy worked out at 38%.
As for `c1ccc(-c2cc(-c3cnn(C4CCNCC4)c3)on2)cc1`, the EC50 in data set [2] is over 100 µM.
Turning to `Fc1cccc(-c2cc(-c3cnn(C4CCNCC4)c3)on2)c1Cl`, the Efficacy in [1] turned out to be 47%. Besides, in [2], the EC50 was found to be 0.23 µM.
On the same counts, the results for `c1nn(C2CCNCC2)cc1-c1cc(C2CCCCC2)no1` are 16% and 4.6 µM.
For `Clc1cnccc1-c1cc(-c2cnn(C3CCNCC3)c2)on1` the same measures were 50% and 0.2 µM.
As to `Cc1c(-c2cc(-c3ccccc3Cl)no2)cnn1C1CCNCC1`, the outcome in data set [8] was inactive. Also, in [9], the outcome was Active. Besides, the Efficacy in [1] was 71%. Moreover, the concentration at 1 h came to 5200 nM in [3], 610 nM in data set [4] and 130 nM in data set [5]. In addition, the EC50 in data set [10] was over 100 µM; in data set [2], 0.018 µM; in [11], 0.02 µM.
For `CN(Cc1cc(-c2ccccc2Cl)no1)C(=O)C1CCNCC1`, the EC50 in [6] is over 100 µM; in data set [2] it was 0.35 µM; in data set [7], over 100 µM. Moreover, the Efficacy in data set [1] is 41%.
Regarding `Cn1c(-c2cc(-c3c(F)cccc3Cl)no2)cnc1C1CCNCC1`, the Efficacy in [1] is 71%. In addition, the efflux ratio in the data set on MDR1 was over 10. Also, the EC50 in data set [2] was 0.012 µM.
With `CCn1c(-c2cc(-c3c(F)cccc3Cl)no2)cnc1C1(F)CCNCC1`, in data set [1], the Efficacy was determined as 74%. Besides, the concentration at 1 h came to 6500 nM in data set [3], 600 nM in data set [4] and 29 nM in data set [5]. The efflux ratio with MDR1 turned out to be 1. Besides, the EC50 in [2] came to 0.003 µM.
In the case of `Clc1sccc1-c1cc(-c2cnn(C3CCNCC3)c2)on1`, the Efficacy in data set [1] stood at 42%. Moreover, in [2], the EC50 is 0.13 µM.
In the case of `Clc1cccc(Cl)c1-c1cc(-c2cnn(C3CCNCC3)c2)on1`, the Efficacy in data set [1] amounted to 73%. Also, the 50% effective concentration (EC50) in [2] is 0.41 µM.
